# Assay results taken from the array DNA melting data of Ke et al. (doi:10.1101/2024.01.08.574731).
# Legend:
# [1] = folding enthalpy; higher = less favourable; fluorescence melt of hairpins on a sequencing array, two-state fit; settings: sodium 0.088 M
# How it was run: (§1)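 Cy3 fluorescence of library hairpins on a sequenced MiSeq flow cell, with annealed Cy3 and quencher oligos, was imaged in 50 mM Na-HEPES pH 8.0, 25 mM NaCl in 2.5 °C steps up to 60 °C. Signals were normalised to pre-quench Cy3 and to control variants. Melting temperature and folding enthalpy came from bootstrapped two-state fits, inverse-variance combined over four replicates. Fitted temperatures were raised by 9.35 °C to match UV melts.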
# [2] = melting temperature; fluorescence melt of hairpins on a sequencing array, two-state fit, raised by 9.35 °C to match UV melts; settings: sodium 0.088 M
# How it was run: as §1
Sequence,folding enthalpy [1] [kcal/mol],Tm [2] [°C]
GGCCTCGAAAGAGACGCC ((((((....)))..))),-24.3,47.7
GTTAGCCCGAAAGGGAAC (((..(((....)))))),-11.5,28.1
GATGCTGAAAAGCATC ((((((....)))))),-39.1,63
GGCTACACGAAAGTGGCC (((..(((....)))))),-24.3,51.6
GACCTTGGAAACAAGACC (..((((....))))..),-10.9,20
GTCCGCTCGAAAGAGGAC (((..(((....)))))),-29,47.4
CGCGGAAAAGTCCGCG ((((((....)))))),-38.4,60.9
GACGACGAAAGTCGAGTC ((((((....)))..))),-10.5,39.7
GGAATCGGAAACGACTCC (((.(((....))).))),-28.9,40.4
GTGCTGGGAAACCAGTGC (..((((....))))..),-27.9,47.5
GGGCATGGAAACGTGTCC ((.((.(....).)).)),-29,45
GTGAGAACGAAAGTTCAC (((..(((....)))))),-18,43.9
GACTGGCGAAAGCCTGTC (((.(((....))).))),-21.6,68.9
GTGCTATCGAAAGATCAC (((..(((....)))))),-13,30.6
GCATTGCGAAAGCCATGC ((((.((....)).)))),-29.1,58.4
GGGACAGGAAACCGTCCC (((((.(....).))))),-36.2,52.8
GGCCACGAAAGTGTGGCC ((((((....)))..))),-33.6,68.5
GCCTTCACGAAAGTGGGC (((..(((....)))))),-18.6,46.6
GGTGCGGGAAACCGCGCC ((.((((....)))).)),-31.3,68.7
GATCCGGCCGCGGATC ((((((....)))))),-41.5,58
GCACCGTCGAAAGACTGC (((..(((....)))))),-17.7,35.9
GGGGATACGAAAGTACCC (((..(((....)))))),-24.2,49.2
GTTTGCGAAAGCAGAAAC ((((((....)))..))),-11.2,34.2

Sequence,folding enthalpy [1] [kcal/mol],Tm [2] [°C]
GATCCCTCAGGGGATC ((((((....)))))),-34.6,60.6
GTACTTGAAAAAGTAC ((((((....)))))),-32.7,48.6
GGAGACGAAAGTCCCTCC ((((((....)))..))),-16.3,49.8
GGCCGAGGAAACTTGGCC ((((.((....)).)))),-49.1,59.4
GTAGCCGAAAGGCTCTAC ((((((....)))..))),-8.79,38.6
GCCTCCGAAAGGATTGGC ((((((....)))..))),-19.7,47.4
GCCCGACGAAAGTCAGGC (((.(((....))).))),-31.8,57.3
GCTGGCGAAAGCCAAAGC ((((((....)))..))),-18.2,53.5
GATCTTTCATAAGATC ((((((....)))))),-31.4,44.8
GTAAGCCGAAAGGCTAC (((.(((....)))))),-11.5,47.3
GTCGGCGAAAGCCATGAC ((((((....)))..))),-13.9,42.4
GTACACGCGAAAGCGTAC (((..(((....)))))),-8.06,35.5
GTACGCACGAAAGTGTAC (((..(((....)))))),-15.6,36.4
GCTGAAGAAATTCAGC ((((((....)))))),-37.6,54.5
GTATTCGAAAGAACTAC ((((((....))).))),-9.16,22.4
GATCTTATTTAAGATC ((((((....)))))),-38.8,46.4
GAACCCGAAAGGGGCTTC ((((((....)))..))),-20,51
GCGTCCGAAAGGAGCCGC ((((((....)))..))),-16.9,50.1
GATCATGCGAATGATC ((((((....)))))),-46.8,53.8
GAAACCGAAAGGTAATTC ((((((....)))..))),-9.6,27.9
GTGGACGAAAGTCTCCAC ((((((....)))..))),-17.2,38.8
GTCGCCGAAAGGCCGAC ((((((....))).))),-18.1,60.7
GATCCAGACCTGGATC ((((((....)))))),-44.8,54.6

Sequence,folding enthalpy [1] [kcal/mol],Tm [2] [°C]
GGTATACGAAAGTAACC (((.(((....)))))),-19.3,34.9
GCAGCAGGAAACCACTGC ((((..(....)..)))),-18.8,34.7
GCCACTGGAAACGGTGGC (((((.(....).))))),-50.6,58.6
ATACCGAAAGGTAT (((((....))))),-20.2,52.2
GATCTTGTGAAGATC ((((((...)))))),-28.9,42.4
GATCATCCCTATGATC ((((((....)))))),-37.4,47.5
GGTGACGAAAGTCCACC ((((((....))).))),-25.9,50.8
GCATAGCGAAAGCTGGGC ((..(((....)))..)),-18.1,56.5
GAACCAGGAAACCGGTTC (((((.(....).))))),-36.3,45.1
TTCAGGAAACTGAA (((((....))))),-13.5,35.7
GCGTCCGAAAGGAAGCGC ((((((....)))..))),-29.7,67.4
GTAAGAGAAATCTTAC ((((((....)))))),-22,38.6
GTGGACGAAAGTCACAC ((((((....))).))),-20.9,50
GATCCAATATTGGATC ((((((....)))))),-41.7,52.2
GCCAACGAAAGTTTGGC ((((((....))).))),-34.1,54.6
GCACCCGGAAACAGGTGC (((((.(....).))))),-34.6,52.4
GGAGGCGGAAACACCCCC ((.((.(....).)).)),-12.8,26.6
GAGCGCCCGAAAGGGCTC (((..(((....)))))),-6.69,29.4
GCGGGGCGAAAGCCTTGC ((..(((....)))..)),-18,58.4
GAATAGCGAAAGCTCTTC (((.(((....))).))),-19.4,38.7
GGCGGCTCGAAAGAGGCC (((..(((....)))))),-11.4,51.6
GGAATTGGAAACAATCCC ((.((((....)))).)),-20.1,35.6
GCTACGCGAAAGCGTTGC ((.((((....)))).)),-27.2,65

Sequence,folding enthalpy [1] [kcal/mol],Tm [2] [°C]
GGGCTCGCGAAAGCGCCC (((..(((....)))))),-15.7,56.5
GCAATAGCGAAAGCTTGC (((..(((....)))))),-24.7,48.7
GGCGACGAAAGTCAGGCC ((((((....)))..))),-31.3,55.5
GATCAGTTATCTGATC ((((((....)))))),-34.2,52.1
GTCTCGACGAAAGTCGAC (((..(((....)))))),-8.21,35.1
GAGATGCGAAAGCAGCTC (((.(((....))).))),-34.6,69.1
GATCTACATATAGATC ((((((....)))))),-35.4,40.8
GCGGTTCTCCGC ((((....)))),-31.9,58.3
GATCCATGTTTGGATC ((((((....)))))),-42.8,53.8
GATCTGACGACAGATC ((((((....)))))),-35,48.5
GTCTAGCGAAAGCTGGAC (((.(((....))).))),-33.7,61.6
GTAGTAACGAAAGTTTAC (((..(((....)))))),-9.07,27.1
GCCGAGCGAAAGCGCCGC ((.(.((....)).).)),-12,41.9
GCTCGTGGAAACACGAAC (.(((((....))))).),-14.6,45.2
GTTATGGGAAACCATGAC ((.((((....)))).)),-34.4,43.5
GAGCGCGGAAACGCACTC (((.(((....))).))),-24.2,59
GGTTGTGGAAACACAACC (((((((....))))))),-42,66.3
GCGTCATTACGC ((((....)))),-22.9,55
GCAAAGGAAACTTTGC ((((((....)))))),-31.2,55.3
GTGTACGAAAGTAGGCAC ((((((....)))..))),-16.5,32.8
GTCATCGAAAGATCTGAC ((((((....)))..))),-10.9,23.8
GATCTACACCTAGATC ((((((....)))))),-39.5,42.5
GCCGTGTCGAAAGACGGC (((..(((....)))))),-31.4,58.9
